Measurements: ChEMBL document CHEMBL3580635, “9-Hydroxycanthin-6-one, a β-Carboline Alkaloid from Eurycoma longifolia, Is the First Wnt Signal Inhibitor through Activation of Glycogen Synthase Kinase 3β without Depending on Casein Kinase 1α” (J Nat Prod, 2015)
The source made the active and inactive calls. The rule behind the calls is not given here.

Tests used:
[1] = test system: HEK-293T; experiment: Cytotoxicity against HEK293T cells assessed as cell viability after 24 hrs by fluorescence assay; format: cell-based; details: Homo sapiens
[2] = test system: SW480; experiment: Effect on GSK-3beta expression in human SW480 cells at 10 to 30 uM after 24 hrs by Western blot analysis; format: functional, cell-based
Outline: (§1)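 SW480 cells, 1 × 10^6 per 90 mm dish, treated 24 h after seeding for 24 h. Whole-cell lysates made in Triton/deoxycholate buffer with phosphatase and protease inhibitors; cytosolic and nuclear fractions prepared by NE-PER. Proteins run on 10% SDS-PAGE, blotted to PVDF, probed, detected by ECL. Bands normalized to β-actin or histone H1.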

[3] = biological target: Casein kinase I isoform alpha (Homo sapiens) (UniProt P48729); experiment: Effect on CK1alpha in human SW480 cells assessed as change in phosphorylation of beta-catenin at Ser45 at 10 to 30 uM after 24 hrs by Western blot analysis; format: cell-based; outline: as §1
Sequence of Casein kinase I isoform alpha (Homo sapiens) (P48729 2-337 limits assumed): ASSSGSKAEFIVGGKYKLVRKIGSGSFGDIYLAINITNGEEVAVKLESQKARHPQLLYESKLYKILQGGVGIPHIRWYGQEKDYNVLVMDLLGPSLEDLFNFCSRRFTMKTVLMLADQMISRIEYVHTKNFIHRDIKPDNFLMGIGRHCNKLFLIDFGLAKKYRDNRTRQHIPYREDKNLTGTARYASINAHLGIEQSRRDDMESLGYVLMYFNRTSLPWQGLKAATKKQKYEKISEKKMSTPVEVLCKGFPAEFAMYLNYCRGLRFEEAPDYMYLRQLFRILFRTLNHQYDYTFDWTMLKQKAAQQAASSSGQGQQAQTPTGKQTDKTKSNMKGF

[4] = biological target: T1, Glycogen synthase kinase-3 beta (Homo sapiens, UniProt P49841); experiment: Inhibition of GSK-3beta phosphorylation at Ser9 in human SW480 cells at 30 uM after 24 hrs by Western blot analysis in presence of CK1alpha siRNA; format: cell-based
Outline: (§2)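 SW480 cells, 5 × 10^4/well, grown 24 h, then transfected for 6 h with control or CK1α siRNA (10 pmol, Lipofectamine 2000). Compound then added in DMEM/10% FBS for 24 h. Whole-cell lysates Western blotted, normalized to β-actin.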
Target sequence in this assay (P49841 whole entry, looked up): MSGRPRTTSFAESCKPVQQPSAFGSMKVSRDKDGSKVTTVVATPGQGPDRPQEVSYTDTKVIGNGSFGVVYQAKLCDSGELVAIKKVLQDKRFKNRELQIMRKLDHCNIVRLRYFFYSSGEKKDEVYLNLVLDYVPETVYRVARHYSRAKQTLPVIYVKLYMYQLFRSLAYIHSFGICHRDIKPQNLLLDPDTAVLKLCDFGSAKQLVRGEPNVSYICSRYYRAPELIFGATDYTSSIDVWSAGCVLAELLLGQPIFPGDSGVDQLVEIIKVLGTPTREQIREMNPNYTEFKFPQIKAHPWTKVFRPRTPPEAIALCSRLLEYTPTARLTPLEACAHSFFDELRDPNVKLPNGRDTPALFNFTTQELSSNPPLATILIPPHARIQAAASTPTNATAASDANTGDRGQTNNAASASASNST

[5] = biological target: T1, Glycogen synthase kinase-3 beta; experiment: Activation of GSK-3beta in HEK293 cells assessed as suppression of TCF/beta-catenin transcriptional activity after 24 hrs by SuperTOPFlash reporter gene assay; format: cell-based
Outline: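 STF/293 cells (293 cells stably carrying SuperTOPFlash, seven LEF/TCF sites) seeded 3 × 10^4/well; 24 h later given compound plus LiCl (final 15 mM) for 24 h. Cells lysed and firefly luciferase read, compared with no-compound control. DMSO final below 0.1%. At least triplicate; mean ± SE, n = 3.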

[6] = organism: Danio rerio; experiment: Activation of GSK-3beta in zebrafish embryo assessed as reduction of BIO-induced eyeless phenotype appearance at 100 uM measured 4 to 30 hrs post fertilization; design: scale not given: the % may be the effect or the level left
Outline: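 Zebrafish embryos exposed 4–30 hpf at 28.5 °C in E3 medium to BIO (0.5 μM) alone or BIO plus compound (100 μM), then examined under a stereomicroscope.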

[7] = biological target: T1, Glycogen synthase kinase-3 beta; experiment: Activation of GSK-3beta in human SW480 cells assessed as increase in phosphorylation of beta-catenin at Ser33 at 30 uM after 24 hrs by Western blot analysis in presence of CK1alpha siRNA; format: cell-based; outline: as §2
Target sequence in this assay (P49841 whole entry, looked up): as above

[8] = test system: SW480; experiment: Effect on CK1alpha expression in human SW480 cells at 10 to 30 uM after 24 hrs by Western blot analysis; format: functional, cell-based; outline: as §1
[9] = biological target: T1, Glycogen synthase kinase-3 beta; experiment: Activation of GSK-3beta in human SW480 cells assessed as increase in phosphorylation of beta-catenin at Thr41 at 30 uM after 24 hrs by Western blot analysis in presence of control siRNA; format: cell-based
Outline: (§3)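 SW480 cells, 1 × 10^5/well, grown 24 h, then transfected for 3 h with control or GSK3β siRNA (10 pmol, Lipofectamine 2000). Compound then added in DMEM/10% FBS for 24 h. Whole-cell lysates Western blotted, normalized to β-actin.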
Target sequence in this assay (P49841 whole entry, looked up): as above

[10] = organism: Danio rerio; experiment: Activation of GSK-3beta in zebrafish embryo assessed as suppression of zic2a gene expression in midbrain tectum at 300 uM measured 4 to 24 hrs post fertilization by in situ hybridization method in presence of MO, p53 MO; format: tissue-based
[11] = biological target: T1, Glycogen synthase kinase-3 beta; experiment: Activation of GSK-3beta in human SW480 cells assessed as increase in phosphorylation of beta-catenin at Thr41 at 30 uM after 24 hrs by Western blot analysis in presence of CK1alpha siRNA; format: cell-based; outline: as §2
Target sequence in this assay (P49841 whole entry, looked up): as above

[12] = biological target: T1, Glycogen synthase kinase-3 beta; experiment: Activation of GSK-3beta in human SW480 cells assessed as increase in phosphorylation of beta-catenin at Ser33 at 30 uM after 24 hrs by Western blot analysis in presence of control siRNA; format: cell-based; outline: as §3
Target sequence in this assay (P49841 whole entry, looked up): as above

[13] = test system: HEK293; experiment: Cytotoxicity against HEK293 cells transfected with SuperTOPFlash reporter gene assessed as cell viability at 5 to 20 uM after 24 hrs by fluorescence assay; format: cell-based; details: human, hek293, 24 h
Outline: (§4)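 STF/293 cells seeded 3 × 10^4/well, grown 24 h, then exposed 24 h to compound diluted in medium (DMSO final below 0.1%). Cells washed, then given fluorescein diacetate 10 μg/mL in PBS for 1 h at 37 °C. Fluorescence read at ex 485/em 538 nm. Mean ± SE, n = 3.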

[14] = biological target: T1, Glycogen synthase kinase-3 beta; experiment: Activation of GSK-3beta in human SW480 cells assessed as downregulation of beta-catenin expression in cytosolic fraction at 10 to 30 uM after 24 hrs by Western blot analysis; format: cell-based; outline: as §1
Target sequence in this assay (P49841 whole entry, looked up): as above

[15] = biological target: T1, Glycogen synthase kinase-3 beta; experiment: Activation of GSK-3beta in human SW480 cells assessed as increase in phosphorylation of beta-catenin at Ser37 at 30 uM after 24 hrs by Western blot analysis in presence of GSK-3beta siRNA; format: cell-based; outline: as §3
[16] = Cytotoxicity against Wnt-dependent human DLD1 cells assessed as cell viability after 24 hrs by fluorescence assay; format: functional, cell-based; details: DLD-1, 24 h
[17] = biological target: T1, Glycogen synthase kinase-3 beta; experiment: Inhibition of GSK-3beta phosphorylation at Ser9 in human SW480 cells at 30 uM after 24 hrs by Western blot analysis in presence of control and GSK-3beta siRNA; format: cell-based; outline: as §3
[18] = biological target: T1, Glycogen synthase kinase-3 beta; experiment: Activation of GSK-3beta in human SW480 cells assessed as increase in phosphorylation of beta-catenin at Ser33 at 10 to 30 uM after 24 hrs by Western blot analysis; format: cell-based; outline: as §1
[19] = test system: HEK293; experiment: Cytotoxicity against HEK293 cells assessed as cell viability after 24 hrs by fluorescence assay; format: cell-based; details: Homo sapiens, HEK293, 24 h
[20] = organism: Danio rerio; experiment: Induction of apoptosis in zebrafish embryo at 300 uM measured 10 to 24 hrs post fertilization by TUNEL assay in presence of MO, p53 MO; format: organism-based; details: in vivo
Outline: (§5)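 TOPdGFP transgenic zebrafish embryos injected at the one- or two-cell stage with 5 ng control or p53 morpholino. Exposed 10–24 hpf at 28.5 °C in E3 medium containing 300 μM compound. TOPdGFP in the midbrain tectum imaged by fluorescence microscopy; apoptotic cells detected by TUNEL kit.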

[21] = test system: SW480; experiment: Cytotoxicity against Wnt-dependent human SW480 cells assessed as cell viability after 24 hrs by fluorescence assay; details: SW480, 24 h
[22] = Activation of GSK-3beta in zebrafish embryo assessed as suppression of Wnt/beta-catenin signaling pathway at 300 uM measured 10 to 24 hrs post fertilization by TOPdGFP reporter gene-based fluorescence microscopic analysis in presence of MO, p53 MO; details: Danio rerio; outline: as §5
[23] = organism: Danio rerio; experiment: Activation of GSK-3beta in zebrafish embryo assessed as reduction of pigment cells on tail at 300 uM measured 4 to 30 hrs post fertilization
[24] = biological target: T1, Glycogen synthase kinase-3 beta; experiment: Activation of GSK-3beta in human SW480 cells assessed as increase in phosphorylation of beta-catenin at Ser37 at 10 to 30 uM after 24 hrs by Western blot analysis; format: cell-based; outline: as §1
[25] = biological target: T1, Glycogen synthase kinase-3 beta; experiment: Activation of GSK-3beta in human SW480 cells assessed as increase in phosphorylation of beta-catenin at Ser33 at 30 uM after 24 hrs by Western blot analysis in presence of GSK-3beta siRNA; format: cell-based; outline: as §3
[26] = biological target: T1, Glycogen synthase kinase-3 beta; experiment: Activation of GSK-3beta in human SW480 cells assessed as increase in phosphorylation of beta-catenin at Thr41 at 10 to 30 uM after 24 hrs by Western blot analysis; format: cell-based; outline: as §1
[27] = organism: Danio rerio; experiment: Activation of GSK-3beta in zebrafish embryo assessed as suppression of mitf gene expression in neural crest cells at 300 uM measured 24 hrs post fertilization by in situ hybridization method in presence of MO, p53 MO; format: cell-based
[28] = biological target: T1, Glycogen synthase kinase-3 beta; experiment: Activation of GSK-3beta in human SW480 cells assessed as increase in phosphorylation of beta-catenin at Ser37 at 30 uM after 24 hrs by Western blot analysis in presence of control siRNA; format: cell-based; outline: as §3
[29] = test system: HCT-116; experiment: Cytotoxicity against Wnt-dependent human HCT116 cells assessed as cell viability after 24 hrs by fluorescence assay; format: functional, cell-based; details: HCT-116, 24 h
[30] = biological target: T1, Glycogen synthase kinase-3 beta; experiment: Activation of GSK-3beta in human SW480 cells assessed as increase in phosphorylation of beta-catenin at Thr41 at 30 uM after 24 hrs by Western blot analysis in presence of GSK-3beta siRNA; format: cell-based; outline: as §3
[31] = biological target: T1, Glycogen synthase kinase-3 beta; experiment: Activation of GSK-3beta in human SW480 cells assessed as increase in phosphorylation of beta-catenin at Ser37 at 30 uM after 24 hrs by Western blot analysis in presence of CK1alpha siRNA; format: cell-based; outline: as §2
[32] = biological target: T1, Glycogen synthase kinase-3 beta; experiment: Activation of GSK-3beta in human SW480 cells assessed as downregulation of beta-catenin expression in nuclear fraction at 10 to 30 uM after 24 hrs by Western blot analysis; format: cell-based; outline: as §1
[33] = test system: RKO; experiment: Cytotoxicity against Wnt-independent human RKO cells assessed as cell viability after 24 hrs by fluorescence assay; format: functional, cell-based
[34] = test system: HEK293; experiment: Cytotoxicity against HEK293 cells transfected with SuperTOPFlash reporter gene assessed as cell viability at 2.5 to 10 uM after 24 hrs by fluorescence assay; format: cell-based; details: human, hek293, 24 h; outline: as §4
[35] = test system: HEK293; experiment: Cytotoxicity against HEK293 cells transfected with SuperTOPFlash reporter gene assessed as cell viability at 10 to 40 uM after 24 hrs by fluorescence assay; format: cell-based; details: human, hek293, 24 h; outline: as §4

With `O=c1ccc2nccc3c4ccc(O)cc4n1c23` the IC50 [1] was greater than 40 µM, the Activity [2] was “inactive” and the Activity [3] was “inactive”. The inhibition [4] was “Active”, the Activity [5] was “Dose-dependent effect” and the IC50 [5] was 6.8 µM. For the same compound, the Activity [6] was 46%, the Activity [7] was “Active” and the Activity [8] was “inactive”. For the same compound, the Activity [9] was “Active”, the Activity [10] was “Active” and the Activity [11] was “Active”. The Activity [12] was “Active”, the Activity [13] was “Non-toxic” and the Activity [14] was “Active”. The Activity [15] was “inactive”, the IC50 [16] was greater than 40 µM and the inhibition [17] was “Active”. The Activity [18] was “Active”, the IC50 [19] was 36.7 µM and the Activity [20] was “Non-toxic”. For the same compound, the IC50 [21] was 17.4 µM, the Activity [22] was “Active” and the Activity [23] was “Active”. The Activity [24] was “Active”, the Activity [25] was “inactive” and the Activity [26] was “Active”. The Activity [27] was “Active”, the Activity [28] was “Active” and the IC50 [29] was 30 µM. For the same compound, the Activity [30] was “inactive”, the Activity [31] was “Active” and the Activity [32] was “Active”. It also gave an IC50 [33] greater than 40 µM.
For `CC(=O)O[C@@H]1C[C@H]2C(C)(C)C(=O)C=C[C@]2(C)[C@H]2CC[C@]3(C)C(=CC[C@H]3[C@H]3COC(=O)C3)[C@@]21C`, the IC50 [1] was greater than 40 µM, the Activity [5] was “Dose-dependent effect” and the IC50 [5] was 3 µM. For the same compound, the Activity [34] was “Non-toxic”, the IC50 [16] was 31.7 µM and the IC50 [19] was 31.2 µM. It also gave an IC50 [21] of 11.2 µM, an IC50 [29] of 24.4 µM and an IC50 [33] of 26.4 µM.
For `O=c1ccc2nccc3c4ccc(O[C@@H]5O[C@H](CO)[C@@H](O)[C@H](O)[C@H]5O)cc4n1c23`, the IC50 [1] was greater than 40 µM, the Activity [5] was “Dose-dependent effect” and the IC50 [5] was 11.6 µM. For the same compound, the Activity [35] was “Non-toxic”, the IC50 [16] was greater than 40 µM and the IC50 [19] was 36.7 µM. The IC50 [21] was greater than 40 µM, the IC50 [29] was greater than 40 µM and the IC50 [33] was greater than 40 µM.
